Results from different studies.
Each line is one published result; the experiments were not run side by side.
Organism: Staphylococcus aureus
Observed: microbial growth

`Cc1cc(N)c2ccccc2[n+]1CCCCCCCCCC[n+]1c(C)cc(N)c2ccccc21` has an inhibition zone of 9 mm (disc diffusion; 50 µg/disc).
With `CC(C)Cc1nn(-c2nc3ccc(Cl)cc3s2)c2c1C(=O)c1ccccc1-2` the inhibition zone was 11 mm (well diffusion; NCIM5021; 1000 µg/mL).
For `CC(=O)C1=C(C)N2NC(C)(c3ccccc3O)N(C(C)C(=O)O)C2=NC1c1ccc(Cl)cc1` (stereo not shown), the inhibition zone was 17 mm (ATCC25923; 15 µg/mL, 24 h).
For `O=C(O)c1cn(C2CC2)c2cc(N3CCNCC3)c(F)cc2c1=O`, the inhibition zone was 18 mm (SG511; 1000 µg/mL).
`CC(=O)C1=C(C)N2NC(c3ccccc3O)N(C(Cc3c[nH]c4ccccc34)C(=O)O)C2=NC1c1ccc(Cl)cc1` (stereo not shown) has an inhibition zone of 32 mm (ATCC25923; 15 µg/mL, 24 h).
The inhibition zone of `CC(C)Cc1nn(-c2nc3ccc(Br)cc3s2)c2c1C(=O)c1ccccc1-2` is reported as 11 mm (well diffusion; NCIM5021; 125 µg/mL).
The inhibition zone of `COc1cc(C=CC(=O)CC(c2ccc(N(C)C)cc2)n2ccnc2)ccc1O` (stereo not shown) is reported as 10.7 mm (disc diffusion; ATCC29213; 500 µg/mL).
`N#Cc1c(-c2ccc(Cl)cc2)nc2n(c1=O)NC(c1ccccc1O)N2C(Cc1c[nH]c2ccccc12)C(=O)O` (stereo not shown) gave an inhibition zone of 32 mm (ATCC25923; 15 µg/mL, 24 h).
With `Cc1nn(-c2nc3ccccc3s2)c2c1C(=O)c1ccccc1-2` the inhibition zone was 11 mm (well diffusion; NCIM5021; 1000 µg/mL).
`CC1(C)S[C@@H]2[C@H](NC(=O)[C@H](N)c3ccc(O)cc3)C(=O)N2[C@H]1C(=O)O` has an inhibition zone of 10.8 mm (disc diffusion; ATCC29213; 500 µg/mL).
With `CCOC(=O)C1=C(C)N2NC(C)(c3ccccc3O)N(C(Cc3c[nH]c4ccccc34)C(=O)O)C2=NC1c1ccc(Cl)cc1` (stereo not shown) the inhibition zone was 18 mm (ATCC25923; 10 µg/mL, 24 h).
The inhibition zone of `COc1cc(C=Cc2cc(-c3ccc(N(C)C)cc3)nc(O)n2)ccc1O` is reported as 6.33 mm (disc diffusion; ATCC29213; 500 µg/mL).
`CC(C(=O)O)N1C2=NC(c3ccc(Cl)cc3)C3=C(OC(C)(C)OC3=O)N2NC1(C)c1ccccc1O` (stereo not shown) gave an inhibition zone of 10 mm (ATCC25923; 10 µg/mL, 24 h).
The inhibition zone of `COc1ccc2nc(-n3nc(C)c4c3-c3ccccc3C4=O)sc2c1` is reported as 11 mm (well diffusion; NCIM5021; 125 µg/mL).
`COc1cc(C=CC(=O)CC(c2ccc([N+](=O)[O-])cc2)n2ccnc2)ccc1O` (stereo not shown) has an inhibition zone of 7 mm (disc diffusion; ATCC29213; 500 µg/mL).
For `[H]/N=C(/N)N[C@H]1[C@H](O)[C@@H](O)[C@H](O[C@@H]2O[C@@H](C)[C@](O)(C=O)[C@H]2O[C@@H]2O[C@@H](CO)[C@H](O)[C@@H](O)[C@@H]2NC)[C@@H](N/C(N)=N\[H])[C@@H]1O`, the inhibition zone was 20 mm (well diffusion; NCIM5021; 125 µg/mL).
For `CN[C@H](CC(C)C)C(=O)N[C@H]1C(=O)N[C@@H](CC(N)=O)C(=O)N[C@H]2C(=O)N[C@H]3C(=O)N[C@H](C(=O)N[C@H](C(=O)O)c4cc(O)cc(O)c4-c4cc3ccc4O)[C@H](O)c3ccc(c(Cl)c3)Oc3cc2cc(c3O[C@@H]2O[C@H](CO)[C@@H](O)[C@H](O)[C@H]2O[C@H]2C[C@](C)(N)[C@H](O)[C@H](C)O2)Oc2ccc(cc2Cl)[C@H]1O`, the inhibition zone was 16 mm (disc diffusion; ATCC29213; 15.6 µg/disc, 24 h).
`CCOC(=O)C1=C(C)N2NC(c3ccccc3O)N(C(Cc3c[nH]c4ccccc34)C(=O)O)C2=NC1c1ccc(Cl)cc1` (stereo not shown) has an inhibition zone of 19 mm (ATCC25923; 10 µg/mL, 24 h).
`CC(C)c1nn(-c2nc3ccccc3s2)c2c1C(=O)c1ccccc1-2` has an inhibition zone of 10 mm (well diffusion; NCIM5021; 125 µg/mL).
